GPR7 antag: GPR7 receptor antagonists, primary screen, cell-based, fluorescence, single concentration | Neuropeptides B/W receptor type 1 (Homo sapiens), P48145 | GPR7-expressing cells, fluorescence antagonist assay | inhibition, % at 4.4 µM | 290,000 tested, 1.1% active | AID 1861, 2009; in the data active means inhibition above about 16%, passing the limit was not always enough;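 further: cells stimulated with the agonist NPW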
Target sequence (P48145 whole entry, looked up): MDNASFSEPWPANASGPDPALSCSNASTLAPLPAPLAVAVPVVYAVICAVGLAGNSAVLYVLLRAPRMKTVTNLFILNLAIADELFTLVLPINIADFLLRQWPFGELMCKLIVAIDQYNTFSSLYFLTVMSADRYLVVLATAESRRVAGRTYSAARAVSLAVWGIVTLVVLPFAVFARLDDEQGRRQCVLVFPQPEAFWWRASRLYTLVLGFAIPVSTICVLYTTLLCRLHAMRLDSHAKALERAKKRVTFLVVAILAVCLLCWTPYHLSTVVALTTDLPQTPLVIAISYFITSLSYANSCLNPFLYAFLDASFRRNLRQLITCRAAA
T cruzi inh: inhibitors of intracellular T. cruzi growth, primary screen, luminescence, NIH3T3 host cells | AID 1885, 2009 | inhibition, % (test concentration not listed) | 300,000 tested, 1.4% active | T. cruzi beta-gal in NIH3T3, 90 h;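 active means mean inhibition across valid replicates above about 55%, limit read from the data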;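 further: signal also drops with host cell toxicity which is not excluded here; higher percent means less beta-gal luminescence so fewer parasites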
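Incubation – ≥90 h infection period, 3 h prior cell attachment · System – NIH/3T3 fibroblasts plus reporter T. cruzi · Doses – compound pinned at 50 nL/well, DMSO · Read-out basis – percent inhibition of parasite-derived β-gal signal · Signal – luminescent β-galactosidase signal after 60 min lysis · Also added – 5000 T. cruzi trypomastigotes/well · Medium – Low-serum DMEM with 2% FBS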
HSF1 inhib: HSF1 inhibitors in luciferase reporter cells, primary screen, cell-based, NIH3T3, luminescence; NIH3T3-HGL HSE-luciferase, MG132-induced, luminescence 8 h; stronger effect = lower value; activity change, negative = inhibition, % at 7.5 µM (by protocol); 300,000 tested, 0.77% active; AID 2098, 2009;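 active means more than half of replicate wells show activity change below -50%, luminescence cut by over half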;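 further: luciferase reports HSF-1 transcriptional activity via heat shock element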
Jurkat NFkB inh: inhibitors of induced NF-kB luciferase reporter, primary screen, TCR NF-kB activation inhibitor project, cell-based, luminescence, uHTS | AID 435003, 2010 | inhibition, % at 4 µM | 330,000 tested, 0.53% active | Jurkat, PMA/ionomycin-induced NF-kB luciferase reporter; in the data active means inhibition above about 50%
HSF-1 act: HSF-1 activators, primary screen, NIH3T3-HGL cells, MG132 stress, luminescence, single point; activation, % at 9 µM; 300,000 tested, 1.7% active; NIH3T3-HGL HSF-1 luciferase reporter, 8 h; 100% = twice DMSO control signal;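 active means mean replicate activation of at least 50% with a set share of replicates each reaching 50%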
697 NFkB inh: inhibitors of PMA/ionomycin-induced NF-kB reporter, 697 cells, primary screen, B-cell NF-kB inhibitor project, cell-based, luminescence, uHTS; 697 B-cell NF-kB luciferase reporter, 16 h; inhibition, % at 4 µM; 330,000 tested, 0.33% active; in the data active means inhibition above about 35%
Numbers stand for hits; - = inactive; . = no result shown. Only some compounds are listed: those with a hit (about 4.8% of all), similar ones and a draw of the others.

SMILES	GPR7 antag	T cruzi inh	HSF1 inhib	Jurkat NFkB inh	HSF-1 act	697 NFkB inh
Cc1cccc(C(=O)Nc2nsc(N)n2)c1	.	-	-	-	-	-
Nc1nc(CCl)nc(Nc2cccc3ccccc23)n1	-	70	-77	-	-	-
O=C(/C=C/c1ccc(Br)cc1)c1ccc(NC(=O)c2ccco2)cc1	-	-	-	-	-	-
CC1CCC(NC(=O)c2cc(S(=O)(=O)N(C)C)ccc2N2CCCC2)CC1 (stereo not given)	.	-	-	-	-	-
O=C(CCC(=O)Nc1ccc(Cl)cc1Cl)N/N=C/c1ccc([N+](=O)[O-])o1	-	60	-	-	-	-
CCN(CC)c1ncnc2c1cnn2Cc1ccc(Cl)cc1	-	-	-	-	-	-
COc1ccc2c(c1)C(C)CC(C)(C)N2C(=O)NC1CCCCC1 (stereo not given)	-	-	-	-	-	-
O=[N+]([O-])c1nn(-c2ccccc2)n(O)c1=NC1CCN(Cc2ccccc2)CC1	-	76.7	-	-	-	-
CC(=O)Nc1ccc(C(=O)OCCCOC(=O)c2ccc(NC(C)=O)cc2)cc1	-	-	-	-	-	-
COc1ccc(C(=O)O/N=C(\N)c2ccccc2)cc1OC	-	-	-	-	56	-
CC(C)(C)CC(C)(C)NC(=S)NC1CCN(Cc2ccccc2)CC1	27	-	.	-	.	-
C=C(C)COc1ccc2c(C)c(CCC(=O)N3C[C@H]4C[C@@H](C3)c3cccc(=O)n3C4)c(=O)oc2c1	-	-	-	-	-	-
CC(=O)c1cccc(NC(=O)Nc2ccc3c(c2)CCC3)c1	-	-	-	-	-	-
CCN(CC)S(=O)(=O)c1ccc(C(=O)OCC(=O)N2CCN(C(=O)c3ccco3)CC2)cc1	-	-	-	-	53	-
CCCCC(=O)Nc1cccc(C(=O)N/N=C/c2ccc(OC)cc2OC)c1	-	-	-	-	-	-
CN(C)CCCN(C(=O)COc1ccc(Cl)cc1)c1nc2cc3c(cc2s1)OCO3	-	-	-	-	-	-
NC(=O)c1cc2cc(Br)ccc2oc1=NCc1ccccc1	-	-	-	-	190	-
CCOc1ccc(CN2CCN(C(=O)c3cccc4ccccc34)CC2)cc1	-	-	-	-	-	-
NCCc1c(-c2ccccc2)n(-c2ccccc2)c2ccccc12	-	63.6	-	-	-	-
COc1cccc(C(=O)Nc2ccc(N(C)C)cc2)c1OC	-	-	-	-	71	-
O=C(Cn1ncc2c([nH]c3ccccc32)c1=O)N1CCOCC1	-	-	-	-	-	-
Cc1ccc(NC(=O)COC(=O)[C@H](C)N2C(=O)C3CC=CCC3C2=O)cc1S(=O)(=O)N(C)C (stereo not given in full)	-	-	-	-	68	-
CC(C)(C)c1ccc(Cn2c(=O)cnc3ccccc32)cc1	-	-	-70	-	-	-
COc1ccc(NC(C)=O)cc1S(=O)(=O)Nc1ccc2c(c1)OCCO2	-	-	-	-	-	-
NC(=S)N/N=C/c1ccc(-c2ccc(Cl)c(Cl)c2)o1	-	60	-	-	-	-
SMILES	GPR7 antag	T cruzi inh	HSF1 inhib	Jurkat NFkB inh	HSF-1 act	697 NFkB inh
O=C(O)c1ccc(N/N=C/C=C/c2ccccc2[N+](=O)[O-])cc1	19	-	-	-	-	-
COc1ccc(-c2cc(C(F)F)n3ncc(C(=O)N4CCCCC4)c3n2)cc1	-	89	-	-	-	-
Cc1ccc(NC(=O)CNc2ccccc2CN(C)C2CCCCC2)cc1	-	-	-	-	-	-
O=c1c2ccccc2nnn1COc1ccc(Cl)cc1Br	-	-	-	-	56	-
CCOc1ccc(-c2nnn(CC(=O)NCc3ccccc3)n2)cc1	-	-	-	-	-	-
Cc1cccc(-n2nc([N+](=O)[O-])c(=NCc3cccnc3)n2O)c1	-	55	-	-	-	-
O=C(CCCn1cnc([N+](=O)[O-])n1)Nc1cccc(O)c1	-	-	-	-	-	-
COc1cccc(COC(=O)C2CCN(C(=O)c3ccc(F)cc3)CC2)c1OC	.	-	-	-	-	-
O=c1[nH]c(CN2CCN(S(=O)(=O)c3cccs3)CC2)nc2c(Br)cc(Br)cc12	-	-	-	-	-	-
CSc1ncc(Cl)c(C(=O)Nc2ccccc2C)n1	-	-	-	-	-	-
COCCN1C(=O)C(CC(=O)Nc2ccc(C(=O)O)cc2)SC1=Nc1ccccc1 (stereo not given)	-	.	.	-	.	-
CCOC(=O)CSc1nc(N)c(C#N)c(CC(C)C)c1C#N	-	-	-	-	-	-
COc1cc(NC(=O)C23CC4CC(C2)CC(n2cnc([N+](=O)[O-])n2)(C4)C3)cc(OC)c1	-	-	-	-	-	-
COc1ccc(NC(C)=O)c(C)c1	-	-	-	-	-	-
CC(C)Cn1c(N)c(C(=O)CSc2nc3ccccc3c(=O)n2CCCN2CCOCC2)c(=O)n(C)c1=O	-	55	-	-	-	-
NC(=O)c1ccc[n+](CC(=O)OCCC23CC4CC(CC(C4)C2)C3)c1	-	-	-70.0	-	-	-
C[C@@H](C(=O)Nc1ccc2c(c1)OCO2)n1c(=O)[nH]c2ccccc2c1=O	-	-	-	-	-	-
Oc1c(C(c2ccccn2)N2CCCCC2)cc(Cl)c2cccnc12 (stereo not given)	-	-	-	-	-	-
Cc1cc(=O)[nH]c(N/N=C/c2ccc(Br)s2)n1	-	-	-	-	-	-
COc1cccc(C(C(=O)NC(C)(C)C)N(CCc2ccccc2)C(=O)CCC(=O)Nc2cc(C)on2)c1OC (stereo not given)	-	-	-	-	-	-
O=C(CN(c1cccc(C(F)(F)F)c1)S(=O)(=O)c1ccc(Cl)c([N+](=O)[O-])c1)NCc1ccccc1	41	-	-	-	-	-
CC(=O)NCc1ccc(C(=O)CCl)s1	-	56	-	-	-	-
CCN(CC)CCSc1nnc2c3ccccc3n(Cc3ccccc3)c2n1	-	69	-	-	-	-
CCOC(=O)C1=C(N)Oc2cc(O)ccc2C1c1ccc([N+](=O)[O-])cc1 (stereo not given)	-	57.1	-	-	-	-
CCN(CC)CCN(C(=O)c1ccc2c(c1)OCCO2)c1nc2ccc(C)cc2s1	-	69	-	-	-	-
C=CCN1C(=O)C(Cc2ccc(Br)cc2)S/C1=N\N=C\c1ccco1 (stereo not given)	-	-	-	-	-	-

Assay outcomes deposited in PubChem by several laboratories.
